Our source for the Hydrolysis (nmol min-1 mg-1), CMC and Ratio values is ChEMBL document CHEMBL1127806, “Substrate specificity in short-chain phospholipid analogs at the active site of human synovial phospholipase A2” (J Med Chem, 1994).

Where only a bound is given, the exact number is not on record here.

A short description of one data set: Hydrolysis rate of the compound. In short, it runs like this:
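pH-stat at pH 9, titrated with 1 mM NaOH. Substrate 100 μM in deionized water with 2 mM Ca²⁺, under a nitrogen stream. Started with recombinant human synovial PLA₂ (1.69 nmol, 2.41 μg), purified from baculovirus by reversed-phase HPLC; preliminary set used E. coli-expressed enzyme. Rate recorded for 1 h from base consumption.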
As for `CCCCCC(=O)OC[C@H](COP(=O)(O)OC[C@H]1CCCN1)OC(=O)CCCCC`, the Hydrolysis (nmol min-1 mg-1) turned out to be 13.
In turn, `CCCCCC(=O)OC[C@H](COP(=O)(O)OC[C@@H](N)C(=O)O)OC(=O)CCCCC` had a Hydrolysis (nmol min-1 mg-1) of less than 5.
Same read-out and setting: with `CCCCCC(=O)OC[C@H](COP(=O)(O)OC)OC(=O)CCCCC` the figure was less than 5.
Still for that read-out and setting: with `CCCCCC(=O)OC[C@H](COP(=O)(O)OCCO)OC(=O)CCCCC` the figure was less than 5; with `CCCCCC(=O)OC[C@H](COP(=O)(O)OCCN)OC(=O)CCCCC`, 5.3.
`CCCCCC(=O)OC[C@H](COP(=O)(O)O[C@@H](C)[C@@H](N)C(=O)O)OC(=O)CCCCC` displayed a Hydrolysis (nmol min-1 mg-1) of less than 5.
Still for that read-out and setting: the value for `CCCCCC(=O)OC[C@H](COP(=O)(O)OC[C@@H]1CCCN1)OC(=O)CCCCC` was 12.

A further data set can be described thus: Critical micelle concentration determined from the plots of the fluorescence intensity as a function of compound concentration. The data set is classed as ADME. The procedure, abridged:
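Fluorescence of 8-anilino-1-naphthalenesulfonic acid (5 μM) followed as a function of compound concentration. Buffer: 20 mM HEPES pH 7.5 with 2 mM Ca²⁺, no DTNB. cmc read from the intensity-versus-concentration plot.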
Compound `CCCCCC(=O)OC[C@H](COP(=O)(O)OC[C@H]1CCCN1)OC(=O)CCCCC` returned a CMC of 0.5 mM.
As to `CCCCCCCCCC(=O)S[C@H](COCCC(C)(C)C)COP(=O)([O-])OC.[Li+]`, the CMC was found to be 0.4 mM.
With `CCCCC(=O)SC[C@H](COP(=O)([O-])OC)SC(=O)CCCC.[Li+]`, the CMC is reported as more than 9 mM.
Consider `CCCCCCCC(=O)SC[C@H](COP(=O)([O-])OC)SC(=O)CCCCCCC.[Li+]`, for which the CMC is listed as 0.03 mM.
In turn, `CCCCCCCCCC(=O)S[C@H](COCc1ccccc1)COP(=O)([O-])OC.[Li+]` came in with a CMC of 0.2 mM.
`CCCOC[C@H](COP(=O)([O-])OC)SC(=O)CCC.[Li+]` yielded a CMC of 3 mM.
`CCCCCC(=O)SC[C@H](COP(=O)(OC)OC)SC(=O)CCCCC` came in with a CMC of 0.04 mM.
Compound `CCCCCCCCCC(=O)S[C@H](COCc1ccc(Oc2ccccc2)cc1)COP(=O)([O-])OC.[Li+]` displayed a CMC of 0.04 mM.
The compound `CCCCCCCC(=O)S[C@H](COCCCCC)COP(=O)([O-])OC.[Li+]` showed a CMC of 1.25 mM.
Turning to `CCCCCCCC(=O)S[C@H](COCCC)COP(=O)([O-])OC.[Li+]`, the CMC stood at 1 mM.
Regarding `CCC(=O)SC[C@H](COP(=O)([O-])OC)SC(=O)CC.[Li+]`, the CMC result was “>= 3 mM”.
Same read-out and setting: the value for `CCCCCC(=O)SC[C@H](COP(=O)([O-])OC)SC(=O)CCCCC.[Li+]` was “>= 3 mM”; that for `CCCCCCCCC(=O)SC[C@H](COP(=O)([O-])OC)SC(=O)CCCCCCCC.[Li+]` was less than 0.03 mM; that for `CCCCCCCCCC(=O)S[C@H](COCc1ccc(-c2ccccc2)cc1)COP(=O)([O-])OC.[Li+]` was 0.1 mM.
Turning to `CC/C=C\CCOC[C@H](COP(=O)([O-])OC)SC(=O)CCCCCCCCC.[Li+]`, the CMC is reported as 0.2 mM.
The same measure, in the same setting: the value for `CCCC(=O)SC[C@H](COP(=O)([O-])OC)SC(=O)CCC.[Li+]` was 2.3 mM; that for `CCCCCCCCCC(=O)S[C@H](COC/C=C/c1ccccc1)COP(=O)([O-])OC.[Li+]` was 0.04 mM; that for `CCCCCCC(=O)SC[C@H](COP(=O)([O-])OC)SC(=O)CCCCCC.[Li+]` was 0.3 mM.
Still for that read-out and setting: with `CCCCCC(=O)OC[C@H](COP(=O)(O)OC[C@@H]1CCCN1)OC(=O)CCCCC` the figure was 0.8 mM; with `CCCCCCCCOC[C@H](COP(=O)([O-])OC)SC(=O)CCCCCCC.[Li+]`, 0.13 mM.

A further data set in a line: Hydrolysis turn over determined from the plots of the fluorescence assay quantified by HPLC. The procedure, abridged: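 Recombinant human synovial PLA2 expressed in E. coli. Turnover of an amine-headgroup (phosphatidylethanolamine) substrate was measured by derivatizing the amine with excess fluorescamine and quantifying the fluorescent derivatives by reversed-phase HPLC. The rate is expressed as nmol·min⁻¹·mg⁻¹ enzyme.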
The compound `CCCCCC(=O)OC[C@H](COP(=O)(O)OCCN)OC(=O)CCCCC` gave a CMC of 2.3 mM.

Another data set can be described thus: Ratio of catalysis rate (kcat) and Michaelis-Menten constant (Km) of the compound. In short, it runs like this: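 Recombinant human synovial PLA₂ (baculovirus-expressed, HPLC-purified) at 14 nM in 20 mM HEPES pH 7.5, 2 mM Ca²⁺, 0.8 mM DTNB. Thioester hydrolysis read at 405 nm as thionitrobenzoate (ε 13 600). Initial rates measured at substrate concentrations up to 100 μM. Apparent kcat/KM taken as the slope of rate versus [S] divided by enzyme concentration.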
On to `CCCCCCCCCC(=O)S[C@H](COCCC(C)(C)C)COP(=O)([O-])OC.[Li+]`, for which the Ratio was 627 l s-1 M-1.
The same measure, in the same setting: the value for `CCCCC(=O)SC[C@H](COP(=O)([O-])OC)SC(=O)CCCC.[Li+]` was 870 l s-1 M-1; that for `CCCCCCCC(=O)SC[C@H](COP(=O)([O-])OC)SC(=O)CCCCCCC.[Li+]` was 408000 l s-1 M-1.
As to `CCCCCCCCCC(=O)S[C@H](COCc1ccccc1)COP(=O)([O-])OC.[Li+]`, the Ratio was 5000 l s-1 M-1.
Same read-out and setting: with `CCCCCCOC[C@H](COP(=O)(O)OC)SC(=O)CCC(C)C` the figure was < 100 l s-1 M-1.
The same measure, in the same setting: the value for `CCCCCCCCOC[C@H](COP(=O)(O)OC)SC(=O)CCC` was 3700 l s-1 M-1; that for `CCCOC[C@H](COP(=O)([O-])OC)SC(=O)CCC.[Li+]` was < 10 l s-1 M-1; that for `CCCCCC(=O)SC[C@H](COP(=O)(OC)OC)SC(=O)CCCCC` was < 100 l s-1 M-1.
On to `CCCCCCCCCC(=O)S[C@H](COCc1ccc(Oc2ccccc2)cc1)COP(=O)([O-])OC.[Li+]`, for which the Ratio was 4600 l s-1 M-1.
Take `CCCCCCOC[C@H](COP(=O)(O)OC)SC(=O)c1ccccc1`: the Ratio is < 100 l s-1 M-1.
On to `CCCCCCCC(=O)S[C@H](COCCCCC)COP(=O)([O-])OC.[Li+]`, for which the Ratio is 7000 l s-1 M-1.
As for `CCCCCCCC(=O)S[C@H](COCCC)COP(=O)([O-])OC.[Li+]`, the Ratio was 1200 l s-1 M-1.
Same read-out and setting: the value for `CCCCCCOC[C@H](COP(=O)(O)OC)SC(=O)CCc1ccccc1` was 160 l s-1 M-1; that for `CCC(=O)SC[C@H](COP(=O)([O-])OC)SC(=O)CC.[Li+]` was < 10 l s-1 M-1.
As to `CCCCCC(=O)SC[C@H](COP(=O)([O-])OC)SC(=O)CCCCC.[Li+]`, the Ratio is 1800 l s-1 M-1.
For `CCCCCCCCC(=O)SC[C@H](COP(=O)([O-])OC)SC(=O)CCCCCCCC.[Li+]`, the Ratio is 541000 l s-1 M-1.
On the same count and under the same terms, the value for `CC/C=C/C(=O)S[C@H](COCCCCCC)COP(=O)(O)OC` was < 100 l s-1 M-1; that for `CCCCCOC[C@H](COP(=O)(O)OC)SC(=O)CCC` was < 100 l s-1 M-1.
As to `CCCCCCCCCC(=O)S[C@H](COCc1ccc(-c2ccccc2)cc1)COP(=O)([O-])OC.[Li+]`, the Ratio was 2500 l s-1 M-1.
On the same count and under the same terms, with `CC/C=C\CCOC[C@H](COP(=O)([O-])OC)SC(=O)CCCCCCCCC.[Li+]` the figure was 5900 l s-1 M-1; with `CCCC(=O)SC[C@H](COP(=O)([O-])OC)SC(=O)CCC.[Li+]`, 200 l s-1 M-1.
On the same count and under the same terms, with `CCCCCCCCCC(=O)S[C@H](COC/C=C/c1ccccc1)COP(=O)([O-])OC.[Li+]` the figure was 19000 l s-1 M-1; with `CCCCCCC(=O)SC[C@H](COP(=O)([O-])OC)SC(=O)CCCCCC.[Li+]`, 37700 l s-1 M-1; with `CCCCCCCCOC[C@H](COP(=O)([O-])OC)SC(=O)CCCCCCC.[Li+]`, 12000 l s-1 M-1.
